Data on 9 compounds can be found in ChEMBL document CHEMBL1833835, “Synthesis and evaluation of the anti parasitic activity of aromatic nitro compounds” (Eur J Med Chem, 2011).

A value given as a limit tells only on which side of the number the result lay.

For one test, the system named is PBMC. Briefly: Inhibition of cell proliferation of phytohemagglutinin-induced human PBMC. The test is classed as cell-based.
Test [1] concerns Trypanosoma cruzi. Kind of test: Trypanocidal activity against intracellular amastigote form of Trypanosoma cruzi Tulahuen expressing beta-galactosidase infected in mouse L929 cells after 7 days by microplate reader analysis. It is filed as functional, organism-based. Particulars: L929, 168 h.
A short description of test [2]: Selectivity index, ratio of IC50 for human PBMC to IC50 for Leishmania amazonensis IFLA/BR/67/PH8. The essentials:
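Ratio of PBMC proliferation IC50 (PHA-stimulated, MTT, 48 h) to promastigote IC50 (MTT, 48 h).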

Test [3] concerns Trypanosoma cruzi. Kind of test: Trypanocidal activity against intracellular trypomastigote form of Trypanosoma cruzi Tulahuen expressing beta-galactosidase infected in mouse L929 cells after 7 days by microplate reader analysis. Conditions: L929, 168 h. It is filed as functional, organism-based.
A further test deals with Leishmania amazonensis. Kind of test: Antiparasitic activity against promastigote form of Leishmania amazonensis IFLA/BR/67/PH8 after 48 hrs by MTT assay. Particulars: IFLA/BR/67/PH8, 48 h. It is filed as functional, organism-based. The essentials: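 Promastigotes kept at 23 °C in Schneider's medium with 20% heat-inactivated FCS, pH 7.2; plated at 1 × 10⁷/well. Screening at 100 µM in triplicate, then six-point dilutions in duplicate for compounds exceeding 50% inhibition. After 48 h, MTT added for 4 h, stopped with isopropanol/SDS, OD 570 nm read; IC50 from curve; three independent experiments.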

Take `O=C(O)c1ccc(CBr)cc1`: the IC50 in the test with PBMC was 88.8 µM; in the test on Trypanosoma cruzi [1] it was > 1000 µM; in the test with Trypanosoma cruzi [3], > 500 µM; in the test with Leishmania amazonensis, > 100 µM. Also, the “Ratio IC50” value in test [2] is on record as <0.9.
On to `O=C(NCCO)c1ccc(CCl)cc1`, for which the IC50 was 330 µM in the test on PBMC, > 1000 µM in the test on Trypanosoma cruzi [1] and > 100 µM with Leishmania amazonensis. Besides, in test [2], the “Ratio IC50” value is given as <3.3.
Consider `O=C(O)c1ccc(CO)c([N+](=O)[O-])c1`, for which the IC50 in the test with Trypanosoma cruzi [1] was > 1000 µM; in the test on Leishmania amazonensis, > 100 µM.
Compound `O=C(Cn1ccnc1[N+](=O)[O-])NCc1ccccc1` [BENZNIDAZOLE] yielded an IC50 with Trypanosoma cruzi [1] of 3.8 µM.
Consider `COC(=O)c1ccc(CBr)c([N+](=O)[O-])c1`, for which the IC50 with PBMC was 44.1 µM; in the test on Trypanosoma cruzi [1], > 1000 µM; with Trypanosoma cruzi [3] it was > 500 µM; with Leishmania amazonensis it was 39.3 µM. For the same compound, the “Ratio IC50” value in test [2] is listed as 1.1.
As for `O=C(NCCO)c1ccc(CBr)c([N+](=O)[O-])c1`, the 50% inhibitory concentration (IC50) is 53.9 µM in the test on PBMC, > 1000 µM with Trypanosoma cruzi [1] and 23.1 µM in the test on Leishmania amazonensis. Besides, in test [2], the “Ratio IC50” value is listed as 2.3.
The corresponding values for `O=C(NCCO)c1ccc(CCl)c([N+](=O)[O-])c1` are 960 µM, > 1000 µM, 59.5 µM and 16.1.
On the same counts, the results for `O=C(NCCCl)c1ccc(CCl)c([N+](=O)[O-])c1` are 1100 µM, > 1000 µM, 50.6 µM and 21.7.
Take `O=C(O)c1ccc(CBr)c([N+](=O)[O-])c1`: the concentration for half-maximal inhibition (IC50) is 344 µM in the test on PBMC, > 1000 µM in the test on Trypanosoma cruzi [1], > 500 µM with Trypanosoma cruzi [3] and > 100 µM in the test on Leishmania amazonensis. The “Ratio IC50” value in test [2] is <3.4.

Usually IC50 stands for the point on the concentration scale where inhibition reaches its midpoint. Higher therefore signals a need for much substance.
